The values below come from ChEMBL document CHEMBL4004835, “Discovery of Novel Disruptor of Silencing Telomeric 1-Like (DOT1L) Inhibitors using a Target-Specific Scoring Function for the (S)-Adenosyl-l-methionine (SAM)-Dependent Methyltransferase Family” (J Med Chem, 2017).

The target in experiment [1] is T1, Histone-lysine N-methyltransferase, H3 lysine-79 specific (Homo sapiens, UniProt Q8TEK3). Kind of experiment: Binding affinity to human N-terminal 6His-tagged DOT1L (1 to 416 residues) expressed in Escherichia coli BL21(DE3) after 150 secs by SPR-based binding assay.
Target sequence in this assay (Q8TEK3 whole entry, the tested form may be a part): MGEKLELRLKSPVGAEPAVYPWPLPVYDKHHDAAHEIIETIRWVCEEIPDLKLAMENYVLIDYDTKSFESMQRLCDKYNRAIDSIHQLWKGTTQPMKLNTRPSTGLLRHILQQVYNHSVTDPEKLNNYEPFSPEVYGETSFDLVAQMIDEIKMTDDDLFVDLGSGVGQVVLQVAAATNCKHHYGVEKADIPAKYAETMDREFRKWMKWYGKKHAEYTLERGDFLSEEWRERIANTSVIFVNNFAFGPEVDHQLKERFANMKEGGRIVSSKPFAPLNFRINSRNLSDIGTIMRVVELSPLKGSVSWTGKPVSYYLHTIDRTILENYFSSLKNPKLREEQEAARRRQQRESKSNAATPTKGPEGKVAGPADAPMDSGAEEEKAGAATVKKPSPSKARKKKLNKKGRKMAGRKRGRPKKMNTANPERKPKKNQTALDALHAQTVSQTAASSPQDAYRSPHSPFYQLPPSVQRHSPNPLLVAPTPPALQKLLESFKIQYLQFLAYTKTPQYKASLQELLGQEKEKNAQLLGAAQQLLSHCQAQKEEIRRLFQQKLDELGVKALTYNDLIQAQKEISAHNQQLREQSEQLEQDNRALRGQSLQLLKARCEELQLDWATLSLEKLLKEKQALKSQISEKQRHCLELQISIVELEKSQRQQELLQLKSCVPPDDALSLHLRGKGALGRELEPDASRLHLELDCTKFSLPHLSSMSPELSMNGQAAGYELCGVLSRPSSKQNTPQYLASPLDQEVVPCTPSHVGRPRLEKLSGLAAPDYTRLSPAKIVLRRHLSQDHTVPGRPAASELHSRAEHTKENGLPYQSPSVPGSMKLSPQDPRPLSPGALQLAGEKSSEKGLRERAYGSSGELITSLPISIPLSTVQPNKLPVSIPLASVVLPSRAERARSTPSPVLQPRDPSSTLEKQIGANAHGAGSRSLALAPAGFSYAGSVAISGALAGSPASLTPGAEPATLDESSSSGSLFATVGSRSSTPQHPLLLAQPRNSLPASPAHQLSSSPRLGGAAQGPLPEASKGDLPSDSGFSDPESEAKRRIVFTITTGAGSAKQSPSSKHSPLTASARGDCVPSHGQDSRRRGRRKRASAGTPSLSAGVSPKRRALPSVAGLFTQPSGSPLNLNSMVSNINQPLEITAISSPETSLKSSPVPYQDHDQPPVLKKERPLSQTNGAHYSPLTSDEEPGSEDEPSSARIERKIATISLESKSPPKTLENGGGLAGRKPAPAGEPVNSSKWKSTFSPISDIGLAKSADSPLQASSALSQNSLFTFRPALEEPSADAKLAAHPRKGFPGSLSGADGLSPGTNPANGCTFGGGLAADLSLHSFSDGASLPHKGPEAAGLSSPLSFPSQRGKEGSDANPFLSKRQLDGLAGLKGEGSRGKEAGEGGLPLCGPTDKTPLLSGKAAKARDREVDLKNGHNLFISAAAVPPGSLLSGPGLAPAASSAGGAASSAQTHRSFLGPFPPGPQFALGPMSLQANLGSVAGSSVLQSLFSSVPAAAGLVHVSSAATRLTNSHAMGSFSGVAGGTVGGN
Experiment [2] has as its system MV4-11. Kind of experiment: Induction of apoptosis in human MV4-11 cells assessed as necrotic cells at 25 uM after 72 hrs by annexin V/FITC and propidium iodide staining-based flow cytometric analysis (reference value: 0.04 %). In kind it is functional. In general terms: In flow cytometry, cells or beads pass a laser one at a time.
Experiment [3] addresses T1, Histone-lysine N-methyltransferase, H3 lysine-79 specific. Nature of the experiment: Inhibition of N-terminal 6His-tagged human DOT1L (1 to 416 residues) expressed in Escherichia coli BL21(DE3) at preincubated for 15 mins followed by [3H]-SAM addition measured after 120 mins by radioactive methylation assay. The method in brief:
(§1)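 DOT1L and compound preincubated 15 min at room temperature; oligonucleosome and 3H-SAM added; reaction 120 min at room temperature, stopped with cold SAM; transferred to 0.5% PEI-pretreated filter plate, washed 3× with water, read by liquid scintillation counting.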
Target sequence in this assay (Q8TEK3 whole entry, the tested form may be a part): as above

The target in experiment [4] is Protein arginine N-methyltransferase 5 (Homo sapiens) (UniProt O14744). Kind of experiment: Inhibition of PRMT5 (unknown origin) at 50 and 100 uM preincubated for 15 mins followed by substrate and [3H]-SAM addition for 60 mins measured after further 60 mins flashplate assay. The method in brief: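 In modified Tris buffer, enzyme preincubated 15 min at room temperature; substrate and [3H]SAM added for 60 min at room temperature; stopped with cold SAM; transferred to a Flashplate for 60 min, washed 3× with water plus 0.1% Tween-20, read by MicroBeta.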
Sequence of Protein arginine N-methyltransferase 5 (Homo sapiens) (O14744 whole entry): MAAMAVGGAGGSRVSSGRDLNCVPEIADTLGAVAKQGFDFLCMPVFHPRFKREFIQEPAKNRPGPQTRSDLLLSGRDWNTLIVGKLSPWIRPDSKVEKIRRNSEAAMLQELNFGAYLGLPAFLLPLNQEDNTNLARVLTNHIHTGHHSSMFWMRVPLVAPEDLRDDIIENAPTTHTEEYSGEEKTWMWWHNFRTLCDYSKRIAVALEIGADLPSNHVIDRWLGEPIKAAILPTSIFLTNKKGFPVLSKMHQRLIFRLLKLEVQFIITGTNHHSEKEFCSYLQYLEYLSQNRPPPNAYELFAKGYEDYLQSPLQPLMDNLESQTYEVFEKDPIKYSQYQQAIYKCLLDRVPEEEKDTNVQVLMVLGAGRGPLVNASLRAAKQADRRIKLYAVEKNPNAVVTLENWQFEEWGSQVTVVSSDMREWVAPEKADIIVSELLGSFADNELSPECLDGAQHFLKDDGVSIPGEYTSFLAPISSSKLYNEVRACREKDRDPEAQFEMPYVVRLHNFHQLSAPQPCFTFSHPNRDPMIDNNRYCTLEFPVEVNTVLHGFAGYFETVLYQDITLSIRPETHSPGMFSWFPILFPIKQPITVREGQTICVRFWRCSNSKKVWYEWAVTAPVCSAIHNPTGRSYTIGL

Experiment [5] concerns the target T1, Histone-lysine N-methyltransferase, H3 lysine-79 specific. Kind of experiment: Inhibition of N-terminal 6His-tagged human DOT1L (1 to 416 residues) expressed in Escherichia coli BL21(DE3) at 50 uM preincubated for 15 mins followed by [3H]-SAM addition measured after 120 mins by radioactive methylation assay. The procedure, abridged: as §1
Target sequence in this assay (Q8TEK3 whole entry, looked up, the tested form may be a part): as the sequence (Q8TEK3 whole entry, the tested form may be a part) above
The test system of experiment [6] is MV4-11. Kind of experiment: Induction of cell cycle arrest in human MV4-11 cells assessed as accumulation at S phase at 25 uM after 48 hrs by propidium iodide/RNase-staining based flow cytometric analysis (reference value: 24.40 %). It counts as functional. The procedure, abridged:
(§2)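 MV4-11 cells (2 × 10^6) seeded in 12-well dishes, treated with different concentrations for 48 h, processed with a PI/RNase staining kit and analysed for cell-cycle distribution by FACSCalibur flow cytometry.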

Experiment [7] deals with MV4-11. Nature of the experiment: Induction of cell cycle arrest in human MV4-11 cells assessed as accumulation at S phase at 50 uM after 48 hrs by propidium iodide/RNase-staining based flow cytometric analysis (reference value: 24.40 %). In kind it is functional. The procedure, abridged: as §2
The subject of experiment [8] is MV4-11. Kind of experiment: Induction of cell cycle arrest in human MV4-11 cells assessed as accumulation at G1 phase at 25 uM after 48 hrs by propidium iodide/RNase-staining based flow cytometric analysis (reference value: 68.16 %). In kind it is functional. The procedure, abridged: as §2
Experiment [9] relates to MV4-11. Kind of experiment: Induction of cell cycle arrest in human MV4-11 cells assessed as accumulation at G1 phase at 6.25 uM after 48 hrs by propidium iodide/RNase-staining based flow cytometric analysis (reference value: 68.16 %). In kind it is functional. The method in brief: as §2
Experiment [10] relates to MV4-11. Kind of experiment: Induction of apoptosis in human MV4-11 cells assessed as early apoptotic cells at 25 uM after 72 hrs by annexin V/FITC and propidium iodide staining-based flow cytometric analysis (reference value: 5.66 %). In kind it is functional.
For experiment [11], the system named is MV4-11. Nature of the experiment: Induction of apoptosis in human MV4-11 cells assessed as late apoptotic cells at 6.25 uM after 72 hrs by annexin V/FITC and propidium iodide staining-based flow cytometric analysis (reference value: 4.02 %). In kind it is functional.
Experiment [12] has as its system MV4-11. Nature of the experiment: Induction of cell cycle arrest in human MV4-11 cells assessed as accumulation at G2 phase at 12.5 uM after 48 hrs by propidium iodide/RNase-staining based flow cytometric analysis (reference value: 7.44 %). In kind it is functional. The procedure, abridged: as §2
Experiment [13] concerns the target T1, Histone-lysine N-methyltransferase, H3 lysine-79 specific. Nature of the experiment: Inhibition of N-terminal 6His-tagged human DOT1L (1 to 416 residues) expressed in Escherichia coli BL21(DE3) at 50 uM using histone H3 as substrate preincubated for 15 mins followed by SAM addition measured after 60 mins by AlphaLISA assay. The procedure, abridged:
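DOT1L (80 nM final) preincubated with compound 15 min at 25 °C; SAM 1 mM and oligonucleosomes 0.25 ng/μL added in 50 mM Tris-HCl pH 8.0, 150 mM NaCl, 3 mM MgCl2, 0.1% BSA, 60 min at 25 °C; stopped with high-salt buffer; H3K79me2 detected with anti-H3 acceptor beads, biotinylated antibody, then streptavidin donor beads.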
A general note: Bead proximity is the source of the signal in Alpha formats.
Target sequence in this assay (Q8TEK3 whole entry, looked up, the tested form may be a part): as the sequence (Q8TEK3 whole entry, the tested form may be a part) above

The target of experiment [14] is Histone-lysine N-methyltransferase, H3 lysine-36 specific (Homo sapiens) (UniProt Q96L73). Nature of the experiment: Inhibition of NSD1 (unknown origin) at 50 and 100 uM preincubated for 15 mins followed by substrate and [3H]-SAM addition after 120 mins by MicroBeta counting. The method in brief:
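In modified Tris buffer, enzyme incubated 15 min at room temperature, then substrate and [3H]SAM added; stopped at 120 min with cold SAM; transferred to a 0.5% PEI-pretreated GF/B plate, washed 3× with water, read by MicroBeta.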

Experiment [15] concerns MV4-11. Nature of the experiment: Induction of apoptosis in human MV4-11 cells assessed as late apoptotic cells at 50 uM after 72 hrs by annexin V/FITC and propidium iodide staining-based flow cytometric analysis (reference value: 4.02 %). It counts as functional.
For experiment [16], the system named is MV4-11. Nature of the experiment: Induction of apoptosis in human MV4-11 cells assessed as early apoptotic cells at 12.5 uM after 72 hrs by annexin V/FITC and propidium iodide staining-based flow cytometric analysis (reference value: 5.66 %). It counts as functional.
The subject of experiment [17] is MV4-11. Nature of the experiment: Induction of cell cycle arrest in human MV4-11 cells assessed as accumulation at G1 phase at 50 uM after 48 hrs by propidium iodide/RNase-staining based flow cytometric analysis (reference value: 68.16 %). In kind it is functional. The method in brief:
as §2

Molecules are shown by their SMILES.

Sequence of Histone-lysine N-methyltransferase, H3 lysine-36 specific (Homo sapiens) (Q96L73 whole entry): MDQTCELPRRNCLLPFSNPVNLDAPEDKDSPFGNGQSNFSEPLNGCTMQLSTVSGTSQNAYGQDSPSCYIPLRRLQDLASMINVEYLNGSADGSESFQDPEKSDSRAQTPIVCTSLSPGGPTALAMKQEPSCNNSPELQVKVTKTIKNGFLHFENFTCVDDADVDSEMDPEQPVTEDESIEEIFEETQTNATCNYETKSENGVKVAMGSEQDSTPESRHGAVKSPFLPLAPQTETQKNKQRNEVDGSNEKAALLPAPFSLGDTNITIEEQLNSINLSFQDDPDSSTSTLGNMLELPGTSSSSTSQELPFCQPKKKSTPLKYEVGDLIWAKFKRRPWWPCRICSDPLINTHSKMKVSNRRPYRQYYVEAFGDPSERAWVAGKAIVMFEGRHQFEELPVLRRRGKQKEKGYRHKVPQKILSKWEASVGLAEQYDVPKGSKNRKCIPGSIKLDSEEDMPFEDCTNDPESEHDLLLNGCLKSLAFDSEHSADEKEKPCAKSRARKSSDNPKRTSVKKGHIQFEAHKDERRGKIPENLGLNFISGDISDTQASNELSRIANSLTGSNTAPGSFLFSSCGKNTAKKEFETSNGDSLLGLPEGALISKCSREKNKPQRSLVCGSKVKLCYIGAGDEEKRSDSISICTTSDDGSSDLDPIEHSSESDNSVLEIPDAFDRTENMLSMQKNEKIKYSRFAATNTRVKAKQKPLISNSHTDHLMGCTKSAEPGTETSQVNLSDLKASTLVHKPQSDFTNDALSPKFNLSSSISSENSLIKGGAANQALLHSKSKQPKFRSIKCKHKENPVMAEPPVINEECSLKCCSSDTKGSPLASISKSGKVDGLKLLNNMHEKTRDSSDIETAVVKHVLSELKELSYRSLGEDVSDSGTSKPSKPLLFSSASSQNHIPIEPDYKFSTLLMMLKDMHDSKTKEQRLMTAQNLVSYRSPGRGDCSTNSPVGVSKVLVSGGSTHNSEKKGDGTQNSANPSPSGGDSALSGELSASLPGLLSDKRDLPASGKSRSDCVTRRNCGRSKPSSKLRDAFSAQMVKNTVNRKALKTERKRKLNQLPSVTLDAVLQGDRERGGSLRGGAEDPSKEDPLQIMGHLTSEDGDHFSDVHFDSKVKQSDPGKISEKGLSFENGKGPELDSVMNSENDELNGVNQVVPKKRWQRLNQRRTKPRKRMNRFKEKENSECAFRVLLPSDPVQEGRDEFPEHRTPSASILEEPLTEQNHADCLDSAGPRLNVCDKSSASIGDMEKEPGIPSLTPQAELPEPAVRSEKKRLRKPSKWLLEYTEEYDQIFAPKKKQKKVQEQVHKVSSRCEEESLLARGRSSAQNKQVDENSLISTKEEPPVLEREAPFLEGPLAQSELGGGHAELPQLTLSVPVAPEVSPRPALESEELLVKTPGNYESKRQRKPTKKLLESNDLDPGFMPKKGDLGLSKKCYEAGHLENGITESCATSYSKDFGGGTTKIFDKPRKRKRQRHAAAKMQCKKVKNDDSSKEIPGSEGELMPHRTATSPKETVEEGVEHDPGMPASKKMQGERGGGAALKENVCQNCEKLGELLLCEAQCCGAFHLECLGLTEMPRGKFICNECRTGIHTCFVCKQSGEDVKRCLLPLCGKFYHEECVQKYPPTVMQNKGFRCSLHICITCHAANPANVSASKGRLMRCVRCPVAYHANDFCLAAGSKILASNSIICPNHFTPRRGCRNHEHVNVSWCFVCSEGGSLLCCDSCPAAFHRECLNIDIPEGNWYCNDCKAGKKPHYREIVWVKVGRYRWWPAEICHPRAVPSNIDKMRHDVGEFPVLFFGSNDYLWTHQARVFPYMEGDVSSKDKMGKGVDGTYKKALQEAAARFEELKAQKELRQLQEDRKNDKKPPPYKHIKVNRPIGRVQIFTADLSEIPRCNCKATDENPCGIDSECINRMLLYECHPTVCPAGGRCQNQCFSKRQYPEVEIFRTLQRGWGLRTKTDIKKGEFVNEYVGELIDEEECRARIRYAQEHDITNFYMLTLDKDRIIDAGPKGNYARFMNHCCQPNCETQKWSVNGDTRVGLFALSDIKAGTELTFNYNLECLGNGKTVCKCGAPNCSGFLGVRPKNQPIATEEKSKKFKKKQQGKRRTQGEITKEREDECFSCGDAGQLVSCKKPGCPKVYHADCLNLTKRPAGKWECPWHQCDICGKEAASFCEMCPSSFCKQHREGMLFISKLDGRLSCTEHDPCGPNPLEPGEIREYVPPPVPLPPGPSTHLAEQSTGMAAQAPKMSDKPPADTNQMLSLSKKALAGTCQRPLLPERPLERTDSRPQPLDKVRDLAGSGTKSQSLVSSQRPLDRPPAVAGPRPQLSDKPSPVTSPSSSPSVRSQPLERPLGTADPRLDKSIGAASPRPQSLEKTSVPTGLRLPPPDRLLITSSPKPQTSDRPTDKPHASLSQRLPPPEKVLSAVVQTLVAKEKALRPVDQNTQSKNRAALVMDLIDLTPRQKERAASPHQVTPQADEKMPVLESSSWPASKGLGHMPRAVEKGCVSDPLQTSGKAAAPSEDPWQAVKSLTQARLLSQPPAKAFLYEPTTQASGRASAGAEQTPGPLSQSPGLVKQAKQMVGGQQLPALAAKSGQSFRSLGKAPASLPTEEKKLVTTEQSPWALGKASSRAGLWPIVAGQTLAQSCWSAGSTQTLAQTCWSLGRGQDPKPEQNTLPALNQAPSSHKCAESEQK

On to `Fc1cccc(-c2nn3c(Cn4nnc5ccccc54)nnc3s2)c1`, for which the Kd (as a rule, the free concentration of one partner at which half of the binding sites on the other are occupied at equilibrium, for simple one-to-one binding) in [1] turned out to be 17.3 µM. In addition, the Activity in [2] worked out at 1.6%; in experiment [6], 15.82%; in experiment [7], 17.76%; in experiment [8] it was 83.18%; in [9] it was 67.64%; in experiment [10], 58.2%. Moreover, the Activity amounted to 25% in experiment [11]; 4.35% in experiment [12]; 40.8% in [15]; 50.1% in [16]; 82.24% in experiment [17]. In [3], the IC50 (commonly the concentration needed to halve the response being measured) came out at 8.29 µM. Further, the inhibition (usually the change of the read-out against control, counted positive when it falls) in experiment [4] was less than 40%; in experiment [5], 68%; in experiment [13], greater than 40%; in experiment [14], less than 40%.
